# Compound activity from PubChem BioAssay.
# A3G deaminase – blocks human APOBEC3G single-stranded DNA deamination | Q9HC16 | recombinant A3G, ssDNA deamination FAM/TAMRA fluorescence | inhibition, % at 20 µM | 0.28% of 330,000 active | AID 493012;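 active = inhibition of at least 40% at 20 µM, with no more than 30% in the related APOBEC3A deaminase screen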;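 note: plate controls were DMSO wells with A3G for no effect and wells lacking A3G enzyme for full effect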
# Target sequence (Q9HC16 whole entry, looked up): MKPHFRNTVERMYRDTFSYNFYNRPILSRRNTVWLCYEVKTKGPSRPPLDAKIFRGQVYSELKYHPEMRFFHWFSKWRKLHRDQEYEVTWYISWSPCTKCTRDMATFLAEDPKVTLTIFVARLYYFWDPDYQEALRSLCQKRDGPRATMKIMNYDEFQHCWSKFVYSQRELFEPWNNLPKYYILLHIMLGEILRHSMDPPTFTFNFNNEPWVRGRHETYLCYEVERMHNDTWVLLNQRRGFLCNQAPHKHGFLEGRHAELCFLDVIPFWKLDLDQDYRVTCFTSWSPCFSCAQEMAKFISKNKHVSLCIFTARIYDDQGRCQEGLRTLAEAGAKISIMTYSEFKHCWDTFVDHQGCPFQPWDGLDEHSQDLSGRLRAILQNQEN
# TbMetRS inhib – Trypanosoma brucei MetRS inhibition | purified T. brucei MetRS, ATP depletion, Kinase-Glo luminescence | inhibition, % at 11.9 µM | 0.4% of 360,000 active;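 active = inhibition above a per-plate cutoff of the control wells' mean inhibition plus 3 SD, cut at about 5.5% in these data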;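 note: 0% = DMSO wells median and 100% = median of wells with control inhibitor compound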
#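 Material: parasite MetRS enzyme / Replication: singlicate, one well per compound / Signal: luminescence of leftover ATP / Schedule: 2 h aminoacylation at 25 °C after 15 min preincubation / Medium: HEPES-MgCl2-KCl buffer plus DTT, spermine, BSA, pyrophosphatase / Doses: 11.9 µM single point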
# PHOSPHO1 block – PHOSPHO1 (human) inhibition; Q8TCT1; recombinant PHOSPHO1, absorbance phosphatase assay; inhibition, % at 13.3 µM; 1.1% of 290,000 active; AID 1565; in the data active = inhibition above about 60%
# APOBEC3A inh – human APOBEC3A DNA deaminase inhibition. AID 493011. inhibition, % at 20 µM. P31941. 0.41% of 330,000 active. recombinant A3A, FAM/TAMRA ssDNA deamination fluorescence;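 active = at least 40% inhibition at 20 µM here, with at most 30% in a related deaminase screen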;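 note: plate controls were A3A with DMSO for no effect and wells lacking A3A enzyme for full effect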
# pCIP destab – p/CIP protein destabilization; 0.01% of 290,000 active; Q05BA5; decrease of EGFP signal, % at 10 µM; F442A p/CIP-EGFP cells, EGFP fluorescence, 16 h;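 active = EGFP signal decrease of at least 30% at 10 µM or well 3 SD below plate mean, unless failing retest; inactive = the rest, including hits failing retest or dose response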
# Tb MetRS conf – confirmation of Trypanosoma brucei MetRS inhibitors; shares compounds with TbMetRS inhib; T. brucei MetRS enzyme, luminescence (ATP depletion); inhibition, % at 11.9 µM; 93% of 1,400 active; in the data active = inhibition above about 7%
# Jurkat tox – counter-screen for T. brucei MetRS inhibitors: Jurkat cell cytotoxicity; shares compounds with TbMetRS inhib; Jurkat cells viability, ATP luminescence; inhibition, % at 8.3 µM; 12% of 1,400 active; AID 624413; in the data active = inhibition above about 15%;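 note: 0% = vehicle and 100% = reference inhibitor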
# TbMetRS FP orth – orthogonal test for Trypanosoma brucei MetRS inhibitors; shares compounds with TbMetRS inhib; purified T. brucei MetRS, fluorescence polarization; inhibition, % at 11.9 µM; 44% of 1,400 active; in the data active = inhibition above about 17%;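 note: 0% = vehicle wells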
# * hit, by the source's call; nt = no result given. Only some compounds are listed: those with a hit (about 1.8% of all), similar ones and a draw of the others.
SMILES,A3G deaminase,TbMetRS inhib,PHOSPHO1 block,APOBEC3A inh,pCIP destab,Tb MetRS conf,Jurkat tox,TbMetRS FP orth
C=CCNC(=S)N1CCN(c2ncc(C(F)(F)F)cc2Cl)CC1,-8,0,30,-3,-18,nt,nt,nt
Cc1[nH]c2ccccc2c1C(=O)C(=O)N1CCN(c2cccc(Cl)c2)CC1,-3,7.1*,2,-2,-3,15*,-2,3
S=C(NCCSCc1ccc(Cl)cc1)Nc1ccccc1,0,30*,39,2,-13,51*,5,50*
Cc1ccc(CCNC(=O)CCc2nc3ccccc3[nH]2)cc1,0,21*,-9,0,-17,37*,-4,16
Cc1cc(C)n(CCC(=O)N/N=C/c2c(O)ccc3ccccc23)n1,-6,6.5*,20,-6,1,14*,87*,11
COc1cccc(CNC(=O)C2CCN(S(=O)(=O)c3cccs3)CC2)c1,0,-1,-9,-1,-12,nt,nt,nt
C=C(C)c1cccc(C(C)(C)NC(=O)NCc2cccnc2)c1,-11,0,41,0,-12,nt,nt,nt
Cc1ccc(OCc2nnc(SCc3nc4ccccc4[nH]3)n2Cc2ccco2)cc1,-3,35*,84*,-3,-5,62*,14,34*
O=[N+]([O-])c1ccc(CN2CCN(Cc3c[nH]c4ccccc34)CC2)cc1,-5,6.2*,-6,-4,7,19*,10,6
Cc1cccc(OCC(=O)Nc2nnc(-c3ccco3)s2)c1,-3,1,8,-1,-4,nt,nt,nt
CCOC(=O)CC(=O)NC(C)(C)CCCCC(C)(C)NC(=O)CC(=O)OCC,-3,6.9*,27,-2,5,3,-2,5
O=C1CC(SCc2nc3ccccc3[nH]2)C(=O)N1c1cccc(Cl)c1 (stereo not given),-10,80*,17,-1,3,91*,-1,61*
Cc1cccc(-n2c(-c3ccc(Br)o3)n[nH]c2=S)c1,31,0,nt,-3,nt,nt,nt,nt
Cc1cccc(-c2cc(C(=O)N/N=C/c3cccnc3)c3ccccc3n2)c1,2,0,nt,1,nt,nt,nt,nt
COc1cc(C2C(C#N)=C(N)Oc3cc(O)ccc32)cc2c1OCO2 (stereo not given),-4,14*,12,-2,-4,3,36*,4
Nc1nc2ccccc2n1CCOc1ccc(F)cc1,-4,49*,nt,-2,24,72*,17*,45*
Cc1cccc(SC2CCN(Cc3nc(CC4CC4)no3)CC2)c1,0,0,35,4,-11,nt,nt,nt
COc1ccccc1C(=O)NCCC(=O)Nc1ccncc1,-4,0,nt,0,nt,nt,nt,nt
CC(C)c1onc(C(=O)Nc2ccc3c(c2)OCO3)c1[N+](=O)[O-],2,0,-33,-2,10,nt,nt,nt
Cc1[nH]c2ccccc2c1/C=C(\C#N)C(=O)NC1CC1,4,0,16,2,-5,nt,nt,nt
O=C(O)[C@H]1CCCN1C(=O)c1ccccc1N1C(=O)[C@@H]2Cc3c([nH]c4ccccc34)C(c3cccc(Cl)c3)N2C1=O (stereo not given in full),-10,8.3*,18,-5,0,18*,4,8
CCC(C)(C)C1CCc2c(sc(N)c2C(N)=O)C1 (stereo not given),-7,-1,-32,-4,-3,nt,nt,nt
COc1cc(C(=S)N2CCCC2)ccc1O,2,0,31,1,1,nt,nt,nt
O=C(NCc1cccc(Cl)c1)NCc1cccc(Cl)c1,-3,6.2*,-13,5,2,9.3*,9,8
C=C1CCC2C(C)(C(=O)O)CCCC2(C)C1CCC(CO)CCO (stereo not given),nt,-1,nt,nt,nt,nt,nt,nt
CC(c1ccccc1)N1CC(C(=O)N2CCN(Cc3ccc(C#N)cc3)CC2)CC1=O (stereo not given),-14,0,nt,-5,nt,nt,nt,nt
